Data reported in ChEMBL document CHEMBL1153610, “Synthesis and antiprotozoal activities of dicationic bis(phenoxymethyl)benzenes, bis(phenoxymethyl)naphthalenes, and bis(benzyloxy)naphthalenes” (Eur J Med Chem, 2009).
Active and inactive are the calls of the source. The calls are words filed in the database; no cut-off is given here.

How the values were obtained:
[1] = tested on: Trypanosoma brucei rhodesiense; experiment: Antitrypanosomal activity against Trypanosoma brucei rhodesiense STIB900 infected NMRI mouse assessed mean survival time at 20 mg/kg, ip dosed for 4 days; type: functional; details: route intraperitoneal
[2] = tested on: Trypanosoma brucei rhodesiense; experiment: Antitrypanosomal activity against Trypanosoma brucei rhodesiense STIB900; type: functional, organism-based
[3] = Selectivity index, ratio of IC50 for rat L6 cells to IC50 for Trypanosoma brucei rhodesiense STIB900; type: toxicity, cell-based; details: read-out: Ratio IC50
[4] = tested on: L6; experiment: Cytotoxicity against rat L6 cells; type: cell-based
Outline: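 Rat L6 myoblasts served as the cytotoxicity measure. IC50 is the average of duplicate determinations.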

[5] = tested on: Plasmodium falciparum; experiment: Antimalarial activity against chloroquine-resistant Plasmodium falciparum K1; type: functional, organism-based
[6] = Selectivity index, ratio of IC50 for rat L6 cells to IC50 for chloroquine-resistant Plasmodium falciparum K1; type: toxicity, cell-based; details: read-out: Ratio IC50
[7] = tested on: Trypanosoma brucei rhodesiense; experiment: Antitrypanosomal activity against Trypanosoma brucei rhodesiense STIB900 infected NMRI mouse assessed as infection cure rate at 20 mg/kg, ip dosed for 4 days; type: functional, organism-based; design: dose 20 mg/kg
Outline: (§1)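 Mice infected with T. b. rhodesiense STIB900 were dosed intraperitoneally once daily for 4 days. Outcome was scored as cured/infected animals out of groups of four, plus mean survival days post infection for mice showing parasitemia relapse.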

[8] = Selectivity index, ratio of IC50 for rat L6 cells to IC50 for Leishmania donovani MHOM/SD/62/1S-CL2D amastigotes; type: toxicity, cell-based; details: read-out: Ratio IC50
[9] = tested on: Mus musculus; experiment: Toxicity in ip dosed NMRI mouse infected with Trypanosoma brucei rhodesiense STIB900; type: organism-based; details: in vivo
[10] = tested on: Trypanosoma brucei rhodesiense; experiment: Antitrypanosomal activity against Trypanosoma brucei rhodesiense STIB900 infected NMRI mouse assessed as infection cure rate at 5 mg/kg, ip dosed for 4 days; type: functional, organism-based; design: dose 5 mg/kg; outline: as §1
[11] = tested on: Leishmania donovani; experiment: Antileishmanial activity against Leishmania donovani MHOM/SD/62/1S-CL2D amastigotes; type: functional, organism-based
Outline: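 IC50 taken as the average of duplicate determinations against L. donovani.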

[12] = tested on: Trypanosoma brucei rhodesiense; experiment: Antitrypanosomal activity against Trypanosoma brucei rhodesiense STIB900 infected NMRI mouse assessed mean survival time at 5 mg/kg, ip dosed for 4 days; type: functional; details: route intraperitoneal
[13] = tested on: Trypanosoma brucei rhodesiense; experiment: Antitrypanosomal activity against Trypanosoma brucei rhodesiense STIB900 infected NMRI mouse assessed mean survival time at 10 mg/kg, ip dosed for 4 days; type: functional; details: route intraperitoneal
[14] = tested on: Trypanosoma brucei rhodesiense; experiment: Antitrypanosomal activity against Trypanosoma brucei rhodesiense STIB900 infected NMRI mouse assessed as infection cure rate at 10 mg/kg, ip dosed for 4 days; type: functional, organism-based; design: dose 10 mg/kg; outline: as §1
[15] = tested on: Trypanosoma brucei rhodesiense; experiment: Antitrypanosomal activity against Trypanosoma brucei rhodesiense STIB900 infected NMRI mouse assessed as infection cure rate at 4 mg/kg, ip dosed for 4 days; type: functional, organism-based; design: dose 4 mg/kg
[16] = tested on: Trypanosoma brucei rhodesiense; experiment: Antitrypanosomal activity against Trypanosoma brucei rhodesiense STIB900 infected NMRI mouse assessed mean survival time at 4 mg/kg, ip dosed for 4 days; type: functional; details: route intraperitoneal
[17] = tested on: Trypanosoma brucei rhodesiense; experiment: Antitrypanosomal activity against Trypanosoma brucei rhodesiense STIB900 infected NMRI mouse assessed mean survival time at 100 mg/kg, po dosed for 4 days; type: functional
[18] = tested on: Trypanosoma brucei rhodesiense; experiment: Antitrypanosomal activity against Trypanosoma brucei rhodesiense STIB900 infected NMRI mouse assessed as infection cure rate at 100 mg/kg, po dosed for 4 days; type: functional, organism-based; design: dose 100 mg/kg
Outline: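 Mice infected with T. b. rhodesiense STIB900 received oral doses once daily for 4 days. Cure was scored as cured/infected animals, with mean survival days post infection for relapsing mice.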

| Structure (SMILES) | Survival [1] | IC50 [2] | selectivity ratio [3] | IC50 [4] | IC50 [5] | selectivity ratio [6] | Activity [7] | selectivity ratio [8] | Activity [9] | Activity [10] | IC50 [11] | Survival [12] | Survival [13] | Activity [14] | Activity [15] | Survival [16] | Survival [17] | Activity [18] |
| --- | --- | --- | --- | --- | --- | --- | --- | --- | --- | --- | --- | --- | --- | --- | --- | --- | --- | --- |
| N=C(N)c1ccc(OCc2cc(COc3ccc(C(=N)N)cc3)c3ccccc3c2)cc1 | 12 days | 325 nM | 212 | 68800 nM | 55.1 nM | 1250 | inactive |  |  |  |  |  |  |  |  |  |  |  |
| CC(C)NC(=N)c1ccc(OCc2ccc(COc3ccc(C(=N)NC(C)C)cc3)cc2)cc1 |  | 74.8 nM | > 2230 | > 167000 nM | 17 nM | > 9820 |  | > 20.9 | Toxic | inactive | 7990 nM | 17 days |  |  |  |  |  |  |
| N=C(N)c1ccc(OCc2cccc(COc3ccc(C(=N)N)cc3)c2)cc1 |  | 2.1 nM | 4350 | 9140 nM | 25.6 nM | 357 |  | 2.8 |  |  | 3260 nM |  | >35.5 days |  |  |  |  |  |
| N=C(N)c1cccc(OCc2ccccc2COc2cccc(C(=N)N)c2)c1 |  | 140 nM | 602 | 84600 nM | 109 nM | 775 |  | 15.4 | Toxic |  | 5500 nM |  | >27.3 days |  |  |  |  |  |
| CC(C)NC(=N)c1ccc(OCc2cccc(COc3ccc(C(=N)NC(C)C)cc3)c2)cc1 |  | 68 nM | > 2490 | > 169000 nM | 3.6 nM | > 46900 |  | > 23.2 |  | Active | 7270 nM | >51.5 days | >60 days | Active |  |  |  |  |
| CC(C)NC(=N)c1ccc(OCc2ccc(COc3ccc(C(=N)NC(C)C)cc3)c3ccccc23)cc1 |  | 313 nM | 134 | 41800 nM | 66.9 nM | 625 |  | 4.29 |  |  | 9730 nM |  |  |  |  |  |  |  |
| Nc1nc(N)nc(Nc2ccc([As]3SCC(CO)S3)cc2)n1 (stereo unspecified) [MELARSOPROL] |  |  | 1220 |  |  |  |  |  |  |  |  |  |  |  | Active | >60 days |  |  |
| N=C(N)c1cccc(OCc2ccc(COc3cccc(C(=N)N)c3)cc2)c1 | 19.5 days | 77.8 nM | 103 | 8020 nM | 67.7 nM | 119 | inactive | < 0.0401 |  |  | > 200000 nM |  |  |  |  |  |  |  |
| N=C(NO)c1cccc(OCc2cccc(COc3cccc(C(=N)NO)c3)c2)c1 |  | 7710 nM | 1.12 | 8600 nM | 2090 nM | 4.12 |  | < 0.172 |  |  | > 50000 nM |  |  |  |  |  | 14.5 days | inactive |
| N=C(N)c1ccc(OCc2ccc(COc3ccc(C(=N)N)cc3)cc2)cc1 | 32 days | 20.7 nM | 600 | 12400 nM | 64 nM | 194 | inactive | 9.4 |  |  | 1320 nM |  |  |  |  |  |  |  |
| CC(C)NC(=N)c1ccc(OCc2ccccc2COc2ccc(C(=N)NC(C)C)cc2)cc1 |  | 1680 nM | 97 | 163000 nM | 10.9 nM | 15000 |  | 14 |  |  | 11700 nM |  |  |  |  |  |  |  |
| N=C(N)c1ccc(OCc2ccc(COc3ccc(C(=N)N)cc3)c3ccccc23)cc1 |  | 234 nM | 121 | 28300 nM | 126 nM | 224 |  |  |  |  |  |  |  |  |  |  |  |  |
| CONC(=N)c1ccc(OCc2cccc(COc3ccc(C(=N)NOC)cc3)c2)cc1 |  | 30400 nM | > 1.11 | > 33600 nM | > 9720 nM | > 3.46 |  | < 0.336 |  |  | > 100000 nM |  |  |  |  |  | 6 days | inactive |
| N=C(N)c1ccc(COc2ccc3cc(OCc4ccc(C(=N)N)cc4)ccc3c2)cc1 |  | 2360 nM |  | 19300 nM |  |  |  |  |  |  | 7120 nM |  |  |  |  |  |  |  |
| CC(C)NC(=N)c1cccc(OCc2ccc(COc3cccc(C(=N)NC(C)C)c3)cc2)c1 |  | 1200 nM | 72.4 | 87000 nM | 47.4 nM | 1830 |  | 5.89 |  |  | 14800 nM |  |  |  |  |  |  |  |
| c1ccc(COc2ccc(C3=NCCN3)cc2)c(COc2ccc(C3=NCCN3)cc2)c1 |  | 647 nM | 168 | 109000 nM | 10.4 nM | 10500 |  | 29.8 |  |  | 3660 nM |  |  |  |  |  |  |  |
| N=C(N)c1ccc(-c2ccc(-c3ccc(C(=N)N)cc3)o2)cc1 [FURAMIDINE] |  | 3.2 nM |  |  |  |  |  |  |  |  |  |  |  |  |  |  |  |  |
| N=C(N)c1cccc(OCc2cccc(COc3cccc(C(=N)N)c3)c2)c1 |  | 47.3 nM | 1360 | 64200 nM | 19.1 nM | 3360 |  |  |  | inactive |  | 17 days |  |  |  |  |  |  |
| c1cc(OCc2ccccc2COc2cccc(C3=NCCN3)c2)cc(C2=NCCN2)c1 |  | 24200 nM | 2.75 | 66500 nM | 362 nM | 184 |  | < 0.665 |  |  | > 100000 nM |  |  |  |  |  |  |  |
| CC(C)NC(=N)c1cccc(OCc2ccccc2COc2cccc(C(=N)NC(C)C)c2)c1 |  | 1280 nM | > 126 | > 162000 nM | 111 nM | > 1470 |  | < 5.41 |  |  | > 30000 nM |  |  |  |  |  |  |  |
| c1cc(OCc2ccc(COc3cccc(C4=NCCN4)c3)cc2)cc(C2=NCCN2)c1 |  | 1420 nM | 13.9 | 19800 nM | 113 nM | 175 |  | < 0.099 |  |  | > 200000 nM |  |  |  |  |  |  |  |
| N=C(N)c1ccc(OCCCCCOc2ccc(C(=N)N)cc2)cc1 [PENTAMIDINE] | 42.8 days |  |  |  |  |  | inactive |  |  |  |  |  |  |  |  |  |  |  |
| N=C(N)c1ccc(OCc2ccccc2COc2ccc(C(=N)N)cc2)cc1 | 13.5 days | 144 nM | 209 | 30100 nM | 153 nM | 197 | inactive | 7.87 |  |  | 3820 nM |  |  |  |  |  |  |  |
| N=C(NO)c1ccc(OCc2cccc(COc3ccc(C(=N)NO)cc3)c2)cc1 |  | > 62600 nM | < 0.104 | 6530 nM | > 10400 nM | < 0.628 |  | < 0.0653 |  |  | > 100000 nM |  |  |  |  |  | >38.3 days |  |
| c1cc(COc2ccc(C3=NCCN3)cc2)ccc1COc1ccc(C2=NCCN2)cc1 | 15 days | 380 nM | 79.5 | 30200 nM | 18 nM | 1680 | inactive | 15.9 |  |  | 1900 nM |  |  |  |  |  |  |  |
| c1cc(COc2ccc(C3=NCCN3)cc2)cc(COc2ccc(C3=NCCN3)cc2)c1 | 22.8 days | 46.2 nM | 2670 | 123000 nM | 18 nM | 6860 | inactive | 30.9 |  |  | 3990 nM |  |  |  |  |  |  |  |
